Screening results: PubChem BioAssay, several laboratories
H9c2 TAG inh: triacylglycerol accumulation inhibition | hit rate 0.66% among 230,000 | inhibition, % at 12.5 µM | H9c2 cells, Nile Red lipid (TAG) fluorescence; cells loaded with 200 µM oleic acid;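 active means pattern-corrected inhibition of lipid staining of at least 50% with the nuclear-stain viability signal not falling by more than 50%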;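 further: 0% = DMSO wells and 100% = triacsin C control wells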
Rad51 HR inh: blocks human Rad51 in homologous recombination; hit rate 0.085% among 200,000; hRad51 DNA strand exchange, fluorescence dequenching; inhibition, % at 10 µM; Q06609;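 active means inhibition above 40% at the single screening dose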;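 further: 0% = DMSO control wells and 100% = blanks with heterologous ssDNA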
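Material: human Rad51–ssDNA filaments; Probe or stimulus: labelled 47-mer dsDNA for strand exchange; Doses: single 10 µM dose; Incubation: 37 °C 15-min filament assembly, 30-min compound preincubation, 15-min exchange; Technique: FRET fluorescence dequenching, excitation 485 nm, emission 520 nm; Measure: Fluorescence-based percent inhibition, control- and blank-normalised; Benchmarks: plate control and blank wells.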
HIF act: HIF pathway transcriptional activation. U2OS HRE-luciferase reporter, luminescence; normalized: DMSO 0%, desferrioxamine 100%. activation, % at 7.5 µM (by protocol). hit rate 0.32% among 300,000. AID 1910;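 active means mean activation of at least 10% of the iron chelator positive control signal, with at least half of replicates also reaching 10%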
ABHD5-PLIN5 inh: blocks binding of human ABHD5 to perilipin-5; Q00G26+Q8WTS1; Split G. princeps luciferase complementation, luminescence, 4 h; inhibition, % at 4 µM; hit rate 0.78% among 360,000; AID 602281;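 active means inhibition above the mean inhibition across every tested compound plus 3 SD, cut at about 22% in these data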;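 further: 0% = DMSO only wells and the 100% control is not disclosed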
GAA850 FXN act: increases GAA850 frataxin promoter reporter activity; HEK293 lucGAA850 FXN promoter luciferase reporter, 24 h; percent of 10 µM SAHA response; activation, % at 6 µM; hit rate 0.56% among 360,000; AID 540364;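 active means activation above the average of all compounds screened plus 3 SD, cutoff fixed separately per campaign, cut at about 7.5% in these data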;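 further: 0% = DMSO wells and 100% = 10 µM SAHA wells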
Hsp70 act: transcriptional activators of Hsp70; activation, % at 10 µM; hit rate 0.04% among 200,000; HeLa Hsp70 promoter luciferase reporter, luminescence; scaled: vehicle 0, proteasome-inhibitor control 100%;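 active means activation above the mean across all tested compounds plus 3 SD, cutoff set per campaign, cut at about 5.5% in these data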;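 further: 100% = MG132 at 30 µM as the positive control and 0% = DMSO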
ABHD5-PLIN5 conf: ABHD5-PLIN5 interaction inhibition, confirmed | hit rate 67% among 2,200 | AID 651612 | inhibition, % at 4 µM | biochemical ABHD5-PLIN5 interaction, luminescence | shares compounds with ABHD5-PLIN5 inh; in the data active means inhibition above about 23%;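 further: 0% = DMSO vehicle wells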
HNF4 counter: HNF4 split-luciferase signal hit, counter-screen | shares compounds with ABHD5-PLIN5 inh | HNF4 dimerization, luminescence, biochemical | inhibition, % at 4 µM | hit rate 77% among 2,200;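 active means mean inhibition across replicate wells exceeding the computed hit threshold, cut at about 13% in these data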;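 further: light from luciferase halves that rejoin when HNF4 fusion proteins dimerize; 0% = DMSO only wells and the 100% control is not given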
TAG conf: confirmation of triacylglycerol accumulation inhibitors. shares compounds with H9c2 TAG inh. H9c2 lipid accumulation, Nile Red fluorescence; cells loaded with 200 µM oleic acid. inhibition, % at 12.5 µM. hit rate 71% among 990;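 active means mean inhibition across replicates of 40% or more; inactive means mean inhibition below 40%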;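 further: plate controls were DMSO only wells for no effect and Triacsin C treated wells for full effect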
* = called active by the depositor; x = no result shown. A selection: hits, their analogues and other compounds. The true share with any hit is near 1.9%.

SMILES | H9c2 TAG inh | Rad51 HR inh | HIF act | ABHD5-PLIN5 inh | GAA850 FXN act | Hsp70 act | ABHD5-PLIN5 conf | HNF4 counter | others
CCOC(=O)Nc1ccc2c(c1)N(C(=O)CCN(CC)CC)c1ccccc1CC2 | x | x | -1 | 0 | -1 | x | x | x
Cc1ccccc1Nc1nc(N)nc(COC(=O)c2ccc3c(c2)OCCO3)n1 | -5 | x | x | 1 | 2 | x | x | x
CC(=O)c1ccc2noc(-c3ccccc3)c2c1 | 15 | -2 | 1 | 28* | 1 | 0 | 31* | 49*
CN(Cc1ccccc1)C(=O)c1ccccc1C(=O)OCC(=O)N(Cc1ccccc1)C(C)(C)C | 9 | x | x | -3 | -7 | x | x | x
O=C(/C=C/c1ccco1)c1cccc([N+](=O)[O-])c1 | 4 | x | x | 29* | 2 | x | 46* | 30*
Cc1cccc(Nc2nnc(SC(C)C(=O)NC3CC3)s2)c1 (stereo unspecified) | 13 | x | x | -3 | 0 | x | x | x
CC(C)c1ccc(/C=C(\c2nc3ccccc3[nH]2)S(=O)(=O)c2ccccc2)cc1 | x | x | 4 | 75* | -9 | 0 | 90* | 72*
COc1ccc2sc(-c3ccccc3OC)c(-c3ccc(OCCN(C)C)cc3)c2c1 | 8 | x | x | 16 | 0 | x | x | x
COc1ccccc1CNCC(O)Cn1c2ccccc2c2ccccc21 (stereo unspecified) | 38 | 1 | 0 | 35* | -1 | 0 | 9 | -2
COc1cc(C(CCN2CCCC(C)C2)c2c(OC)cc(OC)c3c(-c4ccccc4)cc(=O)oc23)cc(OC)c1OC (stereo unspecified) | 74* | 3 | -1 | 27* | -1 | x | 9 | 7 | TAG conf=78*
CCOC(=O)C(NC(=O)c1ccccc1Cl)(Nc1sc2c(c1C(N)=O)CCC2)C(F)(F)F (stereo unspecified) | x | -9 | 0 | 24* | 0 | 0 | 23* | 27*
O=C(CN1CCN(C(=O)c2cncn2-c2ccccc2)CC1)Nc1ccccc1Cl | -3 | x | x | -9 | 1 | x | x | x
O=C(NC(=S)Nc1ncc(Br)cc1Br)c1cncc(Br)c1 | x | 5 | 1 | -11 | 1 | 0 | x | x
Cn1cc(CN2CCC(C(=O)NC(c3ccc(F)cc3)c3ccc4ccccc4n3)CC2)c2ccccc21 (stereo unspecified) | 103* | x | x | 24* | -7 | x | 12 | 11 | TAG conf=98*
CC(Sc1nc2ccccc2s1)C(=O)N(C)Cc1ccccc1 (stereo unspecified) | x | x | 0 | -5 | 1 | x | x | x
O=C(CSc1nnc(COc2ccccc2)n1Cc1ccco1)NCc1ccco1 | x | -6 | -19 | 37* | 0 | 0 | 44* | 54*
COc1ccccc1N1CCN(C(=O)c2cc(S(=O)(=O)N3CCOCC3)ccc2C)CC1 | -5 | x | x | -7 | -1 | x | x | x
O=[N+]([O-])c1cc(Cl)ccc1Sc1cccc2cccnc12 | x | 3 | 0 | 2 | 2 | 0 | x | x
CC1CCN(S(=O)(=O)c2ccc(NC(=O)Cn3nnc(-c4ccccc4)n3)cc2)CC1 | x | -10 | -2 | 26* | -2 | 0 | 53* | -1
COc1cc(/C=N/NC(=O)c2nc(-c3ccccc3)n(-c3ccccc3)n2)ccc1O | x | 0 | 0 | 4 | 1 | 0 | x | x
COc1ccc(-c2cn3cc(C(F)(F)F)cc(Cl)c3n2)cc1 | -4 | 1 | 5 | -2 | 0 | 0 | x | x
O=C(N/N=C/C=C/c1ccco1)c1cccc([N+](=O)[O-])c1 | x | 3 | 0 | 13 | 0 | 2 | x | x
CCN(CC)CCOC(=O)c1ccc(NC(=O)c2cn(-c3ccccc3)nc2-c2cccs2)cc1 | 25 | 3 | x | 13 | 6 | 0 | x | x
Cc1ccc(CNC(=O)c2cccc3c2C(=O)c2ccc(N4CCOCC4)cc2S3(=O)=O)cc1 | -7 | x | x | 5 | -1 | x | x | x
O=C(CN(CCc1ccccc1)S(=O)(=O)c1ccc(Cl)cc1)N/N=C/c1ccccc1C(=O)O | -13 | -5 | 0 | -3 | 2 | 0 | x | x
SMILES | H9c2 TAG inh | Rad51 HR inh | HIF act | ABHD5-PLIN5 inh | GAA850 FXN act | Hsp70 act | ABHD5-PLIN5 conf | HNF4 counter | others
CCCn1cnc2c(SCc3ccccc3)nc(N)nc21 | -12 | x | x | -2 | 6 | x | x | x
CCSc1ccc([C@@H]2[C@H]3C(=O)N(C)C(=O)[C@H]3[C@]3(C(=O)OC)CCCCN23)cc1OC | 4 | x | x | -2 | 1 | x | x | x
CC1CCN(S(=O)(=O)c2ccc(NC(=O)c3ccncc3)cc2)CC1 | 0 | x | 0 | -4 | 1 | x | x | x
O=C(/C(=C/c1ccccc1)n1cncn1)c1ccc(Cl)cc1Cl | x | x | 0 | 33* | 3 | 0 | 90* | 57*
O=C1Nc2ccc(Br)cc2/C1=C/C1CC=CCC1 (stereo unspecified) | -10 | 2 | 0 | 25* | 4 | 0 | 53* | 38*
O=[N+]([O-])c1cc(C(F)(F)F)cc([N+](=O)[O-])c1Sc1n[nH]c(C(F)(F)F)n1 | -10 | 5 | 0 | 45* | 1 | x | 75* | 56*
O=C(CSc1nnc(-c2cccnc2)n1Cc1ccco1)c1ccc2ccccc2c1 | 2 | -6 | -1 | 65* | 0 | 0 | 53* | 76*
CC(C)C[C@H]1CNC(=S)N1CC1CCCN1C[C@H](Cc1ccccc1)N1C[C@H](Cc2ccc(O)cc2)N(CC2CCCCCC2)C1=S (stereo partly specified) | 130 | x | x | -13 | -3 | x | x | x
O=C(NCCc1ccccc1)C(=O)NCC1OCCN1S(=O)(=O)c1ccc(F)cc1 (stereo unspecified) | 2 | x | 0 | -2 | -1 | x | x | x
COc1cccc(-c2oc3c(c2-c2ccc(Br)nc2)C(O)CCC3)c1 (stereo unspecified) | x | x | x | -6 | x | x | x | x
